ASAP1 inh = inhibitors of human ASAP1 ArfGAP activity, primary screen, biochemical, fluorescence polarization | Arf-GAP with SH3 domain, ANK repeat and PH domain-containing protein 1 (Homo sapiens), … | ASAP1-stimulated ARF1 GTP hydrolysis, GDP FP detection | inhibition, % at 16.5 µM | 360,000 tested, 0.19% active | AID 624377, 2012; in the data active means inhibition above about 25%;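 further: 0% = vehicle with enzyme and substrate and 100% = no enzyme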
Target sequence (Q9ULH1 325-724 limits assumed): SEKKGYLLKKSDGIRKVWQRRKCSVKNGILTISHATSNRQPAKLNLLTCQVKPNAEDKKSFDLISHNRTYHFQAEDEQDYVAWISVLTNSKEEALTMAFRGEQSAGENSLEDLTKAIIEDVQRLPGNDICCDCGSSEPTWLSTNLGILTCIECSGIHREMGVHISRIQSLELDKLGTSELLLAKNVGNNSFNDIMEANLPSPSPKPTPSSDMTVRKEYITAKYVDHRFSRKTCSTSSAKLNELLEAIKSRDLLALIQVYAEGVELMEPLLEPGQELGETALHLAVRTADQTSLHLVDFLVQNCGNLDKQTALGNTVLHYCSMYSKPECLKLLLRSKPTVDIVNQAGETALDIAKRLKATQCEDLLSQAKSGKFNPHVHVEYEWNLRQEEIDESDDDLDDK
PAFAH1B2 FP inh = PAFAH1B2 enzyme inhibitors, primary screen, biochemical, fluorescence polarization, human. inhibition, % at 3.39 µM. AID 492953, 2010. recombinant PAFAH1B2, FP-rhodamine activity probe. 340,000 tested, 1.2% active;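 active means inhibition above the mean of all tested compounds plus 3 SD, cut at about 24% in these data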;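 further: 0% = enzyme with DMSO and 100% = wells lacking PAFAH1B2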
PAFAH2 FP inh = PAFAH2 enzyme inhibitors, primary screen, biochemical, fluorescence polarization, human; inhibition, % at 3.39 µM; Platelet-activating factor acetylhydrolase 2, cytoplasmic (Homo sapiens), Q99487; 340,000 tested, 0.99% active; AID 492956, 2010; recombinant PAFAH2, FP-rhodamine activity probe;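 active means inhibition above the mean over all tested compounds plus 3 SD, cut at about 30% in these data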;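 further: inhibitors block probe labeling of enzyme so polarization drops; 0% = enzyme with DMSO and 100% = wells lacking PAFAH2 protein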
ARFGAP1 inh = inhibitors of rat ARFGAP1 GAP activity, primary screen, biochemical, fluorescence polarization, GDP tracer. ADP-ribosylation factor GTPase-activating protein 1 (Rattus norvegicus), Q62848. Arfgap1-stimulated ARF1 GTP hydrolysis, GDP FP detection. inhibition, % at 16.5 µM. 360,000 tested, 0.26% active. AID 651572, 2012;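 active means inhibition above a per-plate limit, mean inhibition of low control wells plus 3 SD, cut at about 25% in these data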;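 further: 0% = DMSO wells with enzyme and 100% = wells lacking Arfgap1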
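Assay system: Rat Arfgap1 GAP domain (His6, aa 1-136), purified enzyme | Buffer or medium: HEPES 25 mM pH 7.5, NaCl 150 mM, MgCl2, DTT | Schedule: GTP hydrolysis reaction 2 h at 25 °C | Signal: FP of antibody-bound GDP Alexa 633 tracer, ex 620/em 688 nm | Measure: Percent inhibition of Arfgap1-stimulated GTP hydrolysis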
PAFAH1B3 inh = PAFAH1B3 enzyme inhibitors, primary screen, biochemical, fluorescence polarization, human; Platelet-activating factor acetylhydrolase IB subunit alpha1 (Homo sapiens), Q15102; recombinant PAFAH1B3, FP-rhodamine probe; inhibition, % at 3.39 µM; 340,000 tested, 0.28% active;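 active means inhibition above the screen-wide average of all tested compounds plus 3 SD, cut at about 25% in these data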;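 further: 0% = enzyme with DMSO only and 100% = wells lacking PAFAH1B3 protein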
Target sequence (Q15102 whole entry, looked up): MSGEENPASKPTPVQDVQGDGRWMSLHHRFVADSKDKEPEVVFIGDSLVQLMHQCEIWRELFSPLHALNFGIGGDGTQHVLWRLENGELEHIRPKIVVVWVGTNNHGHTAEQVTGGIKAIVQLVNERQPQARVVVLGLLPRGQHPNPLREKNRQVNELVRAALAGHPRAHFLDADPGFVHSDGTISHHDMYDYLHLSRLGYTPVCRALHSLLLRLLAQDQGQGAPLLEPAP
pPAFAH inh = pPAFAH enzyme inhibitors, primary screen, biochemical, fluorescence polarization, human; Platelet-activating factor acetylhydrolase (Homo sapiens), Q13093; recombinant pPAFAH, FP-rhodamine probe fluorescence polarization; inhibition, % at 3.39 µM; 330,000 tested, 1.5% active; AID 463082, 2010;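 active means inhibition above the mean inhibition across the screen plus 3 SD, cut at about 25% in these data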;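 further: inhibitors block binding of the rhodamine activity-based probe so polarization drops; 0% = enzyme with DMSO and 100% = wells lacking pPAFAH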
PAFAH2 FP conf = PAFAH2 enzyme inhibitors, confirmation, biochemical, fluorescence polarization, human; inhibition, % at 3.39 µM; 2,300 tested, 65% active; recombinant PAFAH2, FP-rhodamine activity probe; shares compounds with PAFAH2 FP inh; AID 493030, 2011;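 active means mean inhibition over three repeats above a set limit taken from the earlier primary screen, cut at about 30% in these data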;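 further: inhibitor blocks binding of rhodamine activity probe so polarization falls; 0% = enzyme with DMSO and 100% = wells lacking PAFAH2 protein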
* = called active by the depositor; x = no result given. Only some compounds are listed: those with a hit (about 2.7% of all), similar ones and a draw of the others.

SMILES	ASAP1 inh	PAFAH1B2 FP inh	PAFAH2 FP inh	ARFGAP1 inh	PAFAH1B3 inh	pPAFAH inh	PAFAH2 FP conf
Cc1oc2ccc(OCc3cccc(Cl)c3)cc2c1C(=O)O	1.6	9.2	1.2	-2.1	-7.6	x	x
NC(=O)c1sc2nc3c(c(-c4ccco4)c2c1N)CCCC3	6.3	5.6	-2.9	14.9	3.1	18.1	x
CN(C)S(=O)(=O)c1ccc(C(=O)N2CCN(S(=O)(=O)c3cccs3)CC2)cc1	10.1	4.4	41.8*	5.7	-3.5	2.1	39.2*
CCN(CC)S(=O)(=O)c1cccc(NC(=O)COC(=O)C2=COCCO2)c1	5.7	9.1	30.2*	1.8	14.6	5.6	10.9
CCN1CC(O)=C(c2nc3ccccc3s2)C1=N	3.3	0.3	51.6*	2.6	5.2	21.2	23.4
Cn1ccc(C(=O)OCC(=O)Nc2cccc(Cl)c2)n1	13.3	-2.0	83.2*	-6.6	-0.6	3.7	78.1*
CCCCNC(=O)COC(=O)c1ccccc1F	-1.6	7.4	46.2*	-1.8	0.4	12.3	39.6*
N/C(Cc1ccc([N+](=O)[O-])cc1)=N\OC(=O)c1ccccc1F	0.9	-2.0	38.0*	-0.1	14.8	2.3	23.0
CC1=NN(c2ccccc2)C(=O)/C1=C\c1ccc(Br)s1	-5.7	5.6	32.8*	0.6	12.6	3.8	11.0
Cc1nc(C)c(C(=O)OCC(=O)Nc2ccc(C)c(C)c2)s1	-10.9	x	x	-2.0	x	x	x
O=C(COC(=O)C1CC2C=CC1C2)NCc1ccco1 (stereo not drawn)	7.5	1.2	32.4*	-12.2	3.3	16.2	12.0
c1ccc(Nc2nnc(-c3ccc4c(c3)OCO4)o2)cc1	5.5	x	x	-3.3	x	x	x
O=C(COC(=O)c1ccccc1F)NC1CC1	-21.2	5.2	30.5*	0.7	6.6	7.2	28.2
Cc1nc(C)c(C(=O)OCC(=O)NCc2ccccc2)s1	-6.1	0.6	32.0*	7.0	11.0	2.6	20.2
O=C1CCCN1c1cc(Cl)cc(Cl)c1	-0.8	2.8	4.4	-3.7	0.7	-2.8	x
O=C(COC(=O)C1=COCCO1)Nc1ccc(Oc2ccccc2)cc1	6.7	-3.9	82.5*	-3.0	-0.5	5.9	77.2*
O=C(OCc1cc(=O)n2c(n1)sc1ccccc12)c1ccc(O)cc1	4.4	-0.2	33.8*	16.7	4.2	4.6	6.8
Cc1ccc(S(=O)(=O)N(C)C)cc1NC(=O)COC(=O)c1ccc(Cl)cc1	6.5	5.9	35.2*	-2.0	9.6	5.9	25.8
COC(=O)c1cc2c(c3c4ccccc4n(S(=O)(=O)c4ccc(OC)cc4)c13)C(=O)N(Cc1ccc(N(C)C)cc1)C2	-2.0	x	x	-14.5	x	x	x
CC(C)NC(=S)N/N=C/c1cc(Br)ccc1O	2.9	8.3	31.8*	2.2	6.5	13.5	32.1*
C[C@H](O)[C@@H]1C(=O)N2CCc3c([nH]c4cccc(-c5ccccc5)c34)[C@@H]2C[C@@H]1N(C)C(=O)c1ccccc1	5.5	x	x	7.1	x	x	x
Cc1ccc(NC(=O)COC(=O)c2ccc(CN3CCCC3=O)cc2)c(Cl)c1	6.2	2.6	69.1*	3.8	-0.1	10.4	71.2*
O=C(COC(=O)/C=C/c1cccs1)Nc1ccc2ccccc2c1	10.1	4.4	56.4*	1.9	-1.5	5.6	50.5*
CCOc1ccc(C(=O)OCC(=O)Nc2cccnc2Cl)cc1OCC	2.0	1.6	74.0*	8.9	2.3	7.7	57.8*
CC(C)Oc1ccc(F)cc1-c1cc(C(=O)NCc2ccc(F)cc2)[nH]n1	2.3	x	x	5.1	x	x	x
SMILES	ASAP1 inh	PAFAH1B2 FP inh	PAFAH2 FP inh	ARFGAP1 inh	PAFAH1B3 inh	pPAFAH inh	PAFAH2 FP conf
C/C=C/C(=O)OCC(=O)Nc1cccc(S(=O)(=O)NC2=NCCCCC2)c1	3.8	3.8	14.3	-6.8	11.8	3.4	x
CCN1C(=O)N(CC)C(O)(c2ccccc2)C1(O)c1ccccc1 (stereo not drawn)	-3.2	6.8	-2.4	-1.2	0.7	0.3	x
O=CNc1cc(-c2cccc(F)c2)cn2c(-c3ccc(F)c(Cl)c3)cnc12	-5.6	x	x	4.1	x	x	x
Cc1nc2cc(NC(=O)N3CCN(c4ccccn4)CC3)ccc2o1	-0.4	-3.6	-3.2	-1.9	6.1	-1.6	x
Cc1ccc(OC(=O)N(C)C[C@H]2OCc3cn(nn3)CCCC(=O)N([C@@H](C)CO)C[C@@H]2C)cc1	-10.0	x	x	3.8	x	x	x
CCOC(=O)C1=C(C)N=c2s/c(=C\c3ccc(O)c([N+](=O)[O-])c3)c(=O)n2C1c1ccccc1OC (stereo not drawn)	1.7	14.6	35.5*	-5.7	20.1	22.7	25.1
COC(=O)C1=C(C)N(Cc2ccccc2C(F)(F)F)C(=NCc2ccccc2C(F)(F)F)NC1c1cccc(C(F)(F)F)c1 (stereo not drawn)	1.3	x	x	0.3	x	x	x
CC1CC(C)CN(C(=O)/C(=C\c2ccccc2)c2ccccc2)C1 (stereo not drawn)	-11.6	4.4	1.6	0.1	-4.3	2.1	x
O=C(N/N=C/c1cc2c(c([N+](=O)[O-])c1)OCO2)c1ccncc1	-3.6	-1.3	-2.1	6.5	8.4	4.1	x
Cc1ccc(Cl)cc1NC(=O)COC(=O)CC1CCCCC1	-16.6	10.8	31.4*	5.5	6.3	13.0	22.4
CC(C)CC1C(=O)N(Cc2cn(CCC3OCCCO3)nn2)CCS(=O)(=O)N1Cc1ccc(-c2ccc(Cl)c(Cl)c2)cc1 (stereo not drawn)	1.0	x	x	17.5	x	x	x
O=C(COC(=O)c1ccc2ncsc2c1)NC(=O)c1ccccc1	-7.4	4.5	3.9	1.1	-5.2	2.9	x
CCOc1ccc(C(=O)N[C@H](C(=O)Nc2cccc(S(=O)(=O)N3CCOCC3)c2)C(C)C)cc1	-3.9	3.6	2.5	-6.6	2.9	x	x
O=C(COC(=O)CC(c1ccccc1)c1ccccc1)Nc1cccc(F)c1	3.1	5.2	76.9*	1.2	4.4	13.2	69.0*
Cn1ccc(C(=O)OCC(=O)Nc2ccccc2Cl)n1	-9.5	4.5	38.5*	-5.7	2.3	x	28.5
O=P1(O)CC2=C(CC=CC2)C1	-2.6	x	x	-1.3	x	x	x

Source: PubChem BioAssay (The Scripps Research Institute Molecular Screening Center)
